Measured values as given in PMC9116722 (Cancer chemotherapy and pharmacology, 2022).

Key:
[1] = tested on: PAR; experiment: PAR levels in PBMC and tumor biopsies; assay type: in vivo, human
[2] = Non-compartmental pharmacokinetics; assay type: in vivo, human
In short: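 Patients took oral drug twice daily, continuously, at 50–500 mg BID. Plasma parent drug and active metabolite M8 were measured by a validated assay. Parameters were derived non-compartmentally on day 1 and reported as geometric mean (SD). Accumulation indices for Cmax and AUC0–8 were compared with theoretical values from D1 half-lives. Dose proportionality was tested on day-1 Cmax and AUC0-inf (95% CI of coefficient including 1).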

[3] = geometric mean (standard deviation)

C[C@]1(c2nc3c(C(N)=O)cccc3[nH]2)CCCN1 [veliparib]
reduction of tumor PAR level ([1]; DL8, one evaluable patient): ≥ 99%
PBMC PAR levels after administration ([1]; at 2 hours and 24 hours, most samples, particularly higher dose levels): decreased
PK dose dependence ([2]; 50-500 mg BID): linear with dose
theoretical accumulation index ([2]; calculated from D1 half-lives, geometric mean (SD)): 1.34 (1.12)
accumulation index for AUC0–8 [2, 3]: 1.30 (1.29)
accumulation index for Cmax [2, 3]: 1.24 (1.37)
Vd/F ([2]; human, in vivo, oral): 123 L
Cl/F ([2]; non-compartmental, current study): 15.9 (1.40) L/h
